Source: PMC9311154 (British Journal of Clinical Pharmacology, 2022)
“And” between values parts separate entries of the source, which are not always exact repeats. Identical values can stand only once. “Also recorded” adds a separate entry of the source. Like-named read-outs stand apart in the source and are kept apart here. Marks after values point to notes of the source that are not given here.

How the values were obtained:
prothrombin time (PT) = assay: Prothrombin time; type: in vivo, human; details: compared with placebo
C1 esterase inhibitor = C1 esterase inhibitor activity; type: in vivo, human; details: compared with placebo
Method in brief: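 Healthy men given the oral test compound (25, 50 or 100 mg once daily, or 25 mg twice daily) or placebo: single dose on day 1, washout days 2–3, dosing days 4–11, once-daily dose day 12. C1 esterase inhibitor activity measured in plasma by chromogenic substrate kit on a coagulation analyser, per manufacturer's instructions. Summarised descriptively, with no prespecified formal statistics.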

Safety and tolerability [1] = type: in vivo, human
Method in brief: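 Randomised, single-blind, placebo-controlled dose escalation in healthy men, 36 on active and 12 on placebo. Adverse events counted as treatment-emergent if they began or worsened after first study medication, up to 7 days post-treatment. Also assessed: physical examination, vital signs, 12-lead ECG and clinical laboratory tests. All participants dosed at least once were analysed descriptively.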

[2] = BAY 2433334 pharmacokinetics in plasma and urine, Parts A and B; type: in vivo, human; details: for tmax: median (range)
[3] = animal models; cited from earlier work
[4] = tested on: activated partial thromboplastin time (aPTT); assay: aPTT; type: in vivo, human
[5] = tested on: activated partial thromboplastin time (aPTT); details: whole blood or plasma, in vitro and ex vivo; cited from earlier work
Safety and tolerability [6] = type: in vivo, human; remark: listed apart in the source
FXI = FXI concentration; type: in vivo, human; details: compared with placebo
Method in brief: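 Healthy men randomised to the oral test compound (25/50/100 mg once daily or 25 mg twice daily) or placebo. Single dose day 1, washout days 2–3, repeat dosing days 4–11, final dose day 12, after an overnight fast of at least 10 h on profiling days. FXI concentration measured by microtitre-plate ELISA with polyclonal antibodies. Descriptive summary only.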

[7] = multiple once‐daily dosing for 9 consecutive days
[8] = 25 mg multiple dose + midazolam
[9] = 25 mg treatment sequence, Total (N = 24)
[10] = 75 mg multiple dose + midazolam
[11] = 75 mg treatment sequence, Total (N = 24)

Question: Which results are given for CC[C@@H](C(=O)Nc1ccc(C(N)=O)c(F)c1)n1cc(OC)c(-c2cc(Cl)ccc2-n2cc(C(F)(F)F)nn2)cc1=O [BAY 2433334]?
Answer: Effect on PT (absolute and INR values) (prothrombin time (PT)): no effect; Effect on complement C1 esterase inhibitor activity (C1 esterase inhibitor): no significant effect; Adverse event(s) of special interest: Bleeding (Safety and tolerability [1]; 25 mg BID): 0 Number (%); Any adverse event(s) of special interest (Safety and tolerability [1]; 25 mg BID): 1 (11.1%) Number (%); Any study drug‐related adverse event(s) (Safety and tolerability [1]; 25 mg BID): 0 Number (%); Any study procedure‐related adverse event(s) (Safety and tolerability [1]; 25 mg BID): 2 (22.2%) Number (%); TEAE: Medical device site urticaria (Safety and tolerability [1]; 25 mg BID): 1 (11.1%) Number (%); Adverse event(s) of special interest: Investigations (Safety and tolerability [1]; 25 mg BID, Glutamate dehydrogenase increased): 1 (11.1%) ^e Number (%); Adverse event(s) of special interest: Bleeding (Safety and tolerability [1]; 25 mg OD): 0 Number (%); Any adverse event(s) of special interest (Safety and tolerability [1]; 25 mg OD): 1 (11.1%) Number (%); Any study drug‐related adverse event(s) (Safety and tolerability [1]; 25 mg OD): 0 Number (%); Any study procedure‐related adverse event(s) (Safety and tolerability [1]; 25 mg OD): 1 (11.1%) Number (%); TEAE: Medical device site urticaria (Safety and tolerability [1]; 25 mg OD): 0 Number (%); Adverse event(s) of special interest: Investigations (Safety and tolerability [1]; 25 mg OD, Amylase increased): 1 (11.1%) ^c Number (%); Adverse event(s) of special interest: Bleeding (Safety and tolerability [1]; 50 mg OD): 0 Number (%); Any adverse event(s) of special interest (Safety and tolerability [1]; 50 mg OD): 1 (11.1%) Number (%); Any study drug‐related adverse event(s) (Safety and tolerability [1]; 50 mg OD): 0 Number (%); Any study procedure‐related adverse event(s) (Safety and tolerability [1]; 50 mg OD): 3 (33.3%) Number (%); TEAE: Medical device site urticaria (Safety and tolerability [1]; 50 mg OD): 0 Number (%); Adverse event(s) of special interest: Investigations (Safety and tolerability [1]; 50 mg OD, Lipase increased): 1 (11.1%) ^d Number (%); Adverse event(s) of special interest: Bleeding (Safety and tolerability [1]; 100 mg OD): 0 Number (%); Any adverse event(s) of special interest (Safety and tolerability [1]; 100 mg OD): 1 (11.1%) Number (%); Any study procedure‐related adverse event(s) (Safety and tolerability [1]; 100 mg OD): 1 (11.1%) Number (%); TEAE: Medical device site urticaria (Safety and tolerability [1]; 100 mg OD): 1 (11.1%) Number (%); Any study drug‐related adverse event(s) (Safety and tolerability [1]; 100 mg OD, Headache): 2 Number (%) and 2 (22.2%) ^b Number (%); Adverse event(s) of special interest: Investigations (Safety and tolerability [1]; 100 mg OD, Lipase increased): 1 (11.1%) ^d Number (%); Adverse events leading to discontinuation (Safety and tolerability [1]; Parts A or B): No adverse events leading to discontinuation; Adverse event(s) of special interest: Bleeding (Safety and tolerability [1]; Total BAY 2433334 (n = 36)): 0 Number (%); Adverse event(s) of special interest: Investigations (Safety and tolerability [1]; Total BAY 2433334 (n = 36)): 4 (11.1%) Number (%); Any adverse event(s) of special interest (Safety and tolerability [1]; Total BAY 2433334 (n = 36)): 4 (11.1%) Number (%); Any study drug‐related adverse event(s) (Safety and tolerability [1]; Total BAY 2433334 (n = 36)): 2 (5.6%) Number (%); Any study procedure‐related adverse event(s) (Safety and tolerability [1]; Total BAY 2433334 (n = 36)): 7 (19.4%) Number (%); TEAE: Medical device site urticaria (Safety and tolerability [1]; Total BAY 2433334 (n = 36)): 2 (5.6%) Number (%); Adverse events related to bleeding (Safety and tolerability [1]; all study parts): no clinically relevant adverse events related to bleeding; Serious adverse events (Safety and tolerability [1]; all study parts): no serious adverse events were reported; Tolerability (Safety and tolerability [1]; all study parts): well tolerated; Effects on vital signs, ECG or clinical laboratory investigations (Safety and tolerability [1]; other than the anticipated prolongation of aPTT): No clinically relevant effects; Dose proportionality of AUC and Cmax in plasma ([2]; 25–100 mg OD, single and multiple dosing, Part A): dose proportional; also recorded: appeared to increase dose proportionally; arithmetic mean renal elimination (%AE,ur) of unchanged drug ([2]; after multiple dosing): 10.1–13.5%; RLIN, range ([2]; after once‐daily administration): 1.03–1.08; arithmetic mean renal elimination (%AE,ur) of unchanged drug ([2]; after single‐dose administration): 7.61–13.4 % of the dose; geometric mean terminal half‐life (t1/2), range across treatment groups ([2]; day 1): 14.0 to 15.9 h; tmax ([2]; day 1, 25 mg BID group): 3.00 (1.00–5.98) h; tmax ([2]; day 1, 25 mg OD): 2.00 (1.48–5.98) h; tmax ([2]; day 1, 50 mg OD): 2.00 (0.750–4.00) h; tmax ([2]; day 1, 100 mg OD): 3.97 (1.47–6.00) h; apparent oral clearance, geometric means ([2]; day 1, across treatment groups): 3.68 to 4.09 L/h; median time to Cmax, range across treatment groups ([2]; day 1, all treatment groups): 2.00 to 3.97 h; tmax ([2]; day 12, 25 mg BID): 1.50 (1.00–6.00) h; tmax ([2]; day 12, 25 mg OD): 4.00 (1.00–6.03) h; tmax ([2]; day 12, 50 mg OD): 3.00 (0.750–6.05) h; tmax ([2]; day 12, 100 mg OD): 4.00 (1.50–6.00) h; apparent oral clearance, geometric means ([2]; day 12, across treatment groups): 3.39 to 4.04 L/h; mean terminal half‐life (t1/2), range across treatment groups ([2]; day 12, after multiple dosing): 15.8 to 17.8 h; median time to Cmax, range across once‐daily groups ([2]; day 12, once‐daily dosing): 3.00 to 4.00 h; RAAUC geometric mean, range [2, 7]: 1.50–1.72; RACmax geometric mean, range [2, 7]: 1.41–1.63; Reduction in thrombus weight [3]: dose‐dependent reductions; Prolongation of aPTT ([4]; Parts A and B): dose‐dependent prolongation; first time point at which prolongation of aPTT was apparent ([4]; after dosing): 30 min; time of maximal aPTT prolongation after dosing ([4]; in vivo): approximately 4 h; Prolongation of aPTT [5]: concentration‐dependent prolongation; Adverse event(s) of special interest (Safety and tolerability [6]; [8]): 0 Number (%); Study drug‐related adverse event(s) (Safety and tolerability [6]; [8]): 0 Number (%); Study procedure‐related adverse event(s) (Safety and tolerability [6]; [8]): 0 Number (%); Adverse event(s) of special interest (Safety and tolerability [6]; 25 mg multiple dose alone): 0 Number (%); Study drug‐related adverse event(s) (Safety and tolerability [6]; 25 mg multiple dose alone): 0 Number (%); Study procedure‐related adverse event(s) (Safety and tolerability [6]; 25 mg multiple dose alone): 1 (4.2%) Number (%); Adverse event(s) of special interest (Safety and tolerability [6]; 25 mg single dose + midazolam): 0 Number (%); Study drug‐related adverse event(s) (Safety and tolerability [6]; 25 mg single dose + midazolam): 0 Number (%); Study procedure‐related adverse event(s) (Safety and tolerability [6]; 25 mg single dose + midazolam): 0 Number (%); Adverse event(s) of special interest (Safety and tolerability [6]; [9]): 0 Number (%); Study drug‐related adverse event(s) (Safety and tolerability [6]; [9]): 0 Number (%); Study procedure‐related adverse event(s) (Safety and tolerability [6]; [9]): 4 (16.7%) Number (%); Adverse event(s) of special interest (Safety and tolerability [6]; [10]): 0 Number (%); Study drug‐related adverse event(s) (Safety and tolerability [6]; [10]): 0 Number (%); Adverse event(s) of special interest (Safety and tolerability [6]; 75 mg multiple dose alone): 0 Number (%); Study drug‐related adverse event(s) (Safety and tolerability [6]; 75 mg multiple dose alone): 0 Number (%); Study procedure‐related adverse event(s) (Safety and tolerability [6]; 75 mg multiple dose alone): 0 Number (%); Adverse event(s) of special interest (Safety and tolerability [6]; 75 mg single dose + midazolam): 0 Number (%); Study drug‐related adverse event(s) (Safety and tolerability [6]; 75 mg single dose + midazolam): 0 Number (%); Study procedure‐related adverse event(s) (Safety and tolerability [6]; 75 mg single dose + midazolam): 0 Number (%); Adverse event(s) of special interest (Safety and tolerability [6]; [11]): 0 Number (%); Study drug‐related adverse event(s) (Safety and tolerability [6]; [11]): 0 Number (%); Study procedure‐related adverse event(s) (Safety and tolerability [6]; [11]): 2 (8.3%) Number (%); Study drug‐related TEAEs (Safety and tolerability [6]; Part C): No study drug‐related TEAEs; Participants who discontinued study medication because of TEAEs (Safety and tolerability [6]; Part C, 75 mg): 2 participants; Effect on FXI concentrations (FXI): no significant effect
